# This is a sample that favours compounds with a hit; in the whole collection about 4.6% have one here.
# GPR7 antag: blocks human GPR7 receptor signaling. P48145. GPR7-expressing cells, fluorescence antagonist assay. inhibition, % at 4.4 µM. actives 1.1% (n = 290,000). AID 1861; in the data active means inhibition above about 16%, passing the limit was not always enough;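 further: cells stimulated with the agonist NPW; 0% = agonist with vehicle and 100% = vehicle without agonist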
# TAAR1 ag: agonists of human TAAR1; CHO RD-HGA16 TAAR1, Fluo-8 calcium fluorescence; vehicle wells 0%, saturating PEA agonist 100%; Q96RJ0; actives 0.99% (n = 360,000); activation, % at 3 µM; AID 624467;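 active means activation above the mean activation of all test compounds in the run plus 3 SD, cut at about 38% in these data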
# Target sequence (Q96RJ0 whole entry, looked up): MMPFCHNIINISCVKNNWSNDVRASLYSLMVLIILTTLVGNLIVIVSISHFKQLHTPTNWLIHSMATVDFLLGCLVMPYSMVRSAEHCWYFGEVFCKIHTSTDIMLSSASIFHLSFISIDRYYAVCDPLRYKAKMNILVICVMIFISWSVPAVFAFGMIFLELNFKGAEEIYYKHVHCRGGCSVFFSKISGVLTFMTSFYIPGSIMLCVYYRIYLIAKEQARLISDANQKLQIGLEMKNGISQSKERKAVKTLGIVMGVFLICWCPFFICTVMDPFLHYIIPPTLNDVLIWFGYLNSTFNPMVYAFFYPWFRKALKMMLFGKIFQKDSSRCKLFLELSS
#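 System: CHO RD-HGA16 cells carrying human TAAR1 plus Gα16; Incubation: 17-24 h seeding, 75 min 37 °C dye, 30 min RT; Measured by: Fluo-8 fluorescence, 5 s baseline then 140 s kinetic read; Control set: DMSO and PEA EC100; Replication: single well for each compound.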
# OX1R antag-1: OX1R (human) antagonism; O43613; inhibition, % at 6.6 µM; OX1R-expressing cells, FRET antagonist read-out; actives 1.8% (n = 330,000); in the data active means inhibition mostly above about 38%, no sharp cut-off; inactive means mostly below about 40%;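 further: 0% = agonist challenge alone and 100% = reference antagonist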
# OX1R antag-2: antagonists of human orexin 1 receptor; CHO/OX1R cells, Fluo-8 calcium fluorescence, orexin A; actives 0.43% (n = 330,000); inhibition, % at 5 µM; AID 434989; O43613;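 active means inhibition above its plate's threshold, mean inhibition of all tested compounds on the plate plus 3 SD, cut at about 37% in these data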;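 further: 0% = orexin A challenge wells and 100% = SB-334867-A antagonist wells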
# TAAR1 antagonist: human TAAR1 antagonism; inhibition, % at 3 µM; actives 1.5% (n = 360,000); CHO RD-HGA16 TAAR1, Fluo-8 calcium fluorescence, antagonist;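 active means inhibition above a per-plate cutoff, the mean inhibition of test compounds on that plate plus 3 SD, cut at about 49% in these data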;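 further: 0% = DMSO plus EC80 beta-PEA response and 100% = DMSO alone without agonist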
#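 Test system: RD-HGA16 CHO cells with stable hTAAR1 and Gα16 / Probe or stimulus: EC80 β-phenethylamine stimulus / Times: seeding 17-24 h prior, 75-min 37 °C, 30-min RT dye loading / Detection: Fluo-8 calcium-sensitive fluorescence / Read-out basis: % inhibition scaled between DMSO and EC80 PEA controls / Repeats: singlicate, one well per test compound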
# CHO parental Ca: counter-screen: ATP calcium response change in parental CHO cells | actives 0.63% (n = 330,000) | parental CHO-K1, ATP-induced calcium, Fluo-8 fluorescence | AID 463079 | inhibition, % at 5.6 µM;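 active means inhibition above that plate's mean sample inhibition plus 3 SD, cut at about 26% in these data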;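 further: 0% = ATP-challenged DMSO wells and 100% = DMSO wells without ATP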
#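 Material: parental CHO cells / Compound: single nominal dose of 5.6 µM per compound / Signal: Fluo-8 fluorescence / Replicates: singlicate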
# * = called active by the depositor; . = no result shown.
SMILES,GPR7 antag,TAAR1 ag,OX1R antag-1,OX1R antag-2,TAAR1 antagonist,CHO parental Ca
COc1ccc2[nH]c(C)c(CCNCc3cc(OC)c4c(c3)OCO4)c2c1,.,3,7,-2,7,-6
N=C(N)c1c(O)n(C2CCCCC2)c(=O)n(C2CCCCC2)c1=O,-27,46*,15,26,18,61*
Cc1ccccc1-n1c(O)c(/C=C2/C(c3ccccc3)=Nc3ccccc32)c(=O)[nH]c1=O,29*,2,25,-3,21,-10
CC1=C(O)C(=O)C=C2C1=CC=C1C2(C)CCC2(C)C3CC(C)(C(=O)O)CCC3(C)CCC12C (centres undefined),.,41*,.,.,74*,.
CN1CCN(Cc2c(F)cccc2Cl)CC1,-6,4,.,.,4,.
Cc1cc(C)c(C(=O)N2CCC3(CC2)OCCO3)c(C)c1,-5,-1,10,-1,1,-15
CC[N+](C)(CC)CCCCOc1ccc2c(c1)C(=O)c1cc(OCCCC[N+](C)(CC)CC)ccc1-2,-13,1,71*,-1,-24,-16
c1cncc(CNCCN2CCNCC2)c1,.,4,.,.,-16,.
CCC(=NCCO)c1c(O)n(C2CCCCC2)c(=O)[nH]c1=O,-5,15,25,-13,-12,-8
O=c1[nH]c(=S)[nH]c(O)c1N=Nc1ccc2c(c1)OCO2,14,2,75*,-6,2,6
Cc1cccc(C)c1-n1nnnc1C(c1ccccc1)N1CCC2(CC1)C(=O)NCN2c1ccccc1 (centres undefined),.,-1,.,.,-7,.
O=c1[nH]c2ccccc2n1C1CCN(C(c2cccc3ccccc23)c2nnnn2Cc2ccccc2)CC1 (centres undefined),.,8,.,.,50*,.
C/C=C(\C)C(=O)OC1C(C)=C2C(C1OC(=O)CCCCC)C(C)(OC(C)=O)CC(OC(=O)CCC)C1(O)C2OC(=O)C1(C)O (centres undefined),.,.,2,101*,.,101*
O=c1[nH]c2ccccc2n1C1CCN(C(c2ccccc2)c2nnnn2-c2ccc3c(c2)OCCO3)CC1 (centres undefined),.,22,.,.,62*,.
COc1ccc(-n2nnnc2C(c2cccc(OC)c2OC)N2CCC(n3c(=O)[nH]c4ccccc43)CC2)cc1 (centres undefined),.,13,.,.,56*,.
Cc1ccccc1N1C(=O)NC(=O)/C(=C\c2cc(Br)c(N3CCOCC3)o2)C1=O,1,34,30,3,18,0
C=CCn1c(O)c(C(C)=NCCO)c(=O)[nH]c1=O,1,10,0,2,-3,-3
O=C1NC(=O)C(CCc2ccncc2)(CCc2ccncc2)C(=O)N1CCc1ccccc1,-16,9,5,-27,3,-9
C[C@@H]1NCCc2cc(O)c(O)cc21,.,3,15,-12,-26,-9
COc1ccc(-c2cc(=NCCCCCC(=O)O)c3cc(C)ccc3o2)cc1,5,0,.,.,-1,.
CCC(C(=O)N1C[C@H]2C[C@@H](C1)c1cccc(=O)n1C2)c1ccccc1 (some centres undefined),-7,1,4,1,-4,0
CC(C)c1ccc(C2NCc3ccccc3-n3cccc32)cc1 (centres undefined),19,29,.,.,63*,.
O=C(C[N+]12CCC(CC1)C(O)C2)c1ccc(Br)cc1 (centres undefined),-13,11,.,.,-9,.
C[n+]1c(-c2ccccc2)c2cc(N)ccc2c2ccc(N)cc21,-12,2,51*,-1,2,-2
OC(CCNCCc1c[nH]c2ccccc12)C(F)(F)Cl (centres undefined),4,3,1,-7,-16,5
SMILES,GPR7 antag,TAAR1 ag,OX1R antag-1,OX1R antag-2,TAAR1 antagonist,CHO parental Ca
O=c1[nH]c(=S)[nH]c(O)c1N=Nc1ccc(OC(F)F)cc1,5,0,50*,-13,-4,-12
CN1CCC(N(C)c2nc(-c3ccc([N+](=O)[O-])cc3)nc3ccccc23)CC1,24,6,.,.,-9,.
O=[N+]([O-])c1ccc(N2CCOCC2)c2cccnc12,-12,2,71*,16,-10,-2
CNCCCc1ccccc1,5,43*,17,-3,3,0
O=C(NCCCn1ccnc1)C(Cl)(Cl)Cl,-2,4,8,-7,29,-1
O=c1[nH]c2ccccc2n1C1CCN(C(CCc2ccccc2)c2nnnn2C2CCCC2)CC1 (centres undefined),.,16,.,.,56*,.
O=c1c2cc(Br)ccc2[nH]c(=S)n1-c1ccccc1,29*,0,35,15,30,-4
O=c1[nH]c(=S)n(C2CCCCC2)c(O)c1/C=N/N1CCOCC1,-15,2,3,-1,-32,-15
CCN(CC)c1ccc(/C=C2/C(=O)NC(=O)N(CC3CCCO3)C2=O)cc1 (centres undefined),0,42*,38,-9,13,-2
CCc1cc2c(cc1-c1csc(C/C(N)=N/O)n1)C(C)(C)CCC2(C)C,.,1,.,.,-12,.
Cc1ccc(-c2cc(-c3ccc(C)cc3)[n+](-c3ccccc3)c(-c3ccc(C)cc3)c2)cc1,.,.,39,91*,.,71*
Cc1nc2ccccc2c(=O)n1-c1ccncc1,11,2,8,6,-30,18
Cc1ccc(-c2cc(-c3ccccc3)cc(-c3ccccc3)[n+]2-c2ccccc2)cc1,.,34,19,71*,104*,74*
O=C1NC(=O)N(CC2CCCO2)C(=O)/C1=C/c1cccs1 (centres undefined),7,4,12,-9,-37,-10
O=c1[nH]c(O)c(N=Nc2ccc3c(c2)OCCO3)c(=O)[nH]1,-8,8,64*,-10,7,-4
C[C@]12CCC3C(CC[C@@H]4C[C@@H](O)CC[C@]34C)C1CC[C@@H]2O (some centres undefined),.,9,.,.,3,.
CN[C@H]1C[C@H]2O[C@@](C)([C@H]1OC)n1c3ccccc3c3c4c(c5c6ccccc6n2c5c31)C(=O)NC4,30*,.,-18,-28,.,-14
O=c1[nH]c2ccccc2n1C1CCN(C(c2ccccc2OC(F)(F)F)c2nnnn2-c2ccc3c(c2)OCCO3)CC1 (centres undefined),.,12,.,.,52*,.
COC(=O)c1ccccc1N=Cc1c(O)[nH]c(=S)[nH]c1=O,-4,1,18,-15,-3,-3
COc1ccc(-n2nnnc2C(c2ccccc2)N2CCC(n3c(=O)[nH]c4ccccc43)CC2)cc1 (centres undefined),.,14,.,.,67*,.
Cc1cc2c(C(C)C)c(O)c(O)c(C=O)c2c(O)c1-c1c(C)cc2c(C(C)C)c(O)c(O)c(C=O)c2c1O,-14,6,.,.,41,.

# Screens deposited in PubChem BioAssay by The Scripps Research Institute Molecular Screening Center.
